We go through nine compounds from ChEMBL document CHEMBL4118168, “Synthesis and structure-activity relationship studies of MI-2 analogues as MALT1 inhibitors” (Bioorg Med Chem, 2018).

Activity calls are given as the source filed them. The calls are words filed in the database; no cut-off is given here.

The first experiment deals with T1, Mucosa-associated lymphoid tissue lymphoma translocation protein 1 (Homo sapiens) (UniProt Q9UDY8).
T1 sequence (whole entry): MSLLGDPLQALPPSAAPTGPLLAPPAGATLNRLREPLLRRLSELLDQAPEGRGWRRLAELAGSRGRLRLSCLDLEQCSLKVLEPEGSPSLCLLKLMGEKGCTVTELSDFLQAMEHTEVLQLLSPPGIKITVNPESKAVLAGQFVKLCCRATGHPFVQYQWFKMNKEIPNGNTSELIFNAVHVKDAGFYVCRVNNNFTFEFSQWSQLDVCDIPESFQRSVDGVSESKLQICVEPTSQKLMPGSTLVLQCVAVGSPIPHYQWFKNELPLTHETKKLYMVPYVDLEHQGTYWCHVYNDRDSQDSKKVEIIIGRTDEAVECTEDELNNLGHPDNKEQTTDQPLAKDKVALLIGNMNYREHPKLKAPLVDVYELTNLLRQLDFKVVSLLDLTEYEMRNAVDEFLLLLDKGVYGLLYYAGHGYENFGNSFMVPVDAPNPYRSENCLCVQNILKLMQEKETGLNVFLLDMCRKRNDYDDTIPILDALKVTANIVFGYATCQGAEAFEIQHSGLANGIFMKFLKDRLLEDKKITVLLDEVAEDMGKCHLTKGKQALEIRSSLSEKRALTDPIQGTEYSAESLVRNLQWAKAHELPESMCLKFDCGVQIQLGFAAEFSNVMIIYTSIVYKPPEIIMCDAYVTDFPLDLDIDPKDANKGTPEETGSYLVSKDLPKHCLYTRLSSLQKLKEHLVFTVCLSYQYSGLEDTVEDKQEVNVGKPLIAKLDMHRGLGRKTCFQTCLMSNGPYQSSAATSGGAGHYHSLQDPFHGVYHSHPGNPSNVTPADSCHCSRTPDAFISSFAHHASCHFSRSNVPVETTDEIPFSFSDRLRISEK
Nature of the experiment: Inhibition of MALT1 in PMA/ionomycin-stimulated human Jurkat T cells assessed as reduction in RelB cleavage at 2 uM pretreated for 4 hrs followed by 1 hr incubation with protease inhibitor MG132 and subsequent PMA/ionomycin-stimulation measured after 1 hr by Western blot analysis. It is filed as cell-based. In outline:
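Jurkat T cells in RPMI 1640 with 10% FBS, seeded at 9×10^5 cells/well, treated with compound or DMSO for 4 h, then 1 h with MG132 (10 μM), then stimulated with PMA. RelB cleavage as the read-out of MALT1 activity, detected by Western blot.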
(In general: Immunoblotting shows a protein as a band on a membrane.)
Consider `COCC(C)Oc1nc(-c2ccc(Cl)c(Cl)c2)n(-c2ccc(NC(=O)CCl)cc2)n1` (stereo not given), for which the inhibition entry was “Active”.
On to `O=C(CCl)Nc1ccc(-n2nc(OCC(O)CO)nc2-c2ccc(Cl)c(Cl)c2)cc1` (stereo not given), for which the inhibition entry is “Active”.
Same read-out and setting: the value for `COCCOCCOc1nc(-c2ccc(Cl)c(Cl)c2)n(-c2ccc(NC(=O)CCl)cc2)n1` was “Active”.
As to `O=C(CCl)Nc1ccc(-n2nc(OCCCO)nc2-c2ccc(Cl)c(Cl)c2)cc1`, the inhibition entry was “Active”.
On to `O=C(CCl)Nc1ccc(-n2nc(OCCc3cn(-c4ccccc4)nn3)nc2-c2ccc(Cl)c(Cl)c2)cc1`, for which the inhibition result is “Active”.
Same read-out and setting: the value for `COCCOc1nc(-c2ccc(NC(=O)CCl)cc2)n(-c2ccc(Cl)c(Cl)c2)n1` was “Active”.

In another experiment the test system is Toledo. In words: Antiproliferative activity against human Toledo cells after 48 hrs by CCK8 assay. It is filed as functional, cell-based.
`COCCOc1nc(-c2ccc(Cl)c(Cl)c2)n(-c2ccc(NC(=O)CCl)cc2)n1` came in with an IC50 of 0.8 µM.
On the same count and under the same terms, the value for `COCCOc1nc(-c2ccc(Cl)cc2)n(-c2ccc(NC(=O)CCl)cc2)n1` was 1.72 µM; that for `O=C(CCl)Nc1ccc(-n2nc(OCCN3CCOCC3)nc2-c2ccc(Cl)c(Cl)c2)cc1` was 0.47 µM; that for `O=C(CCl)Nc1ccc(-n2nc(OCCc3cn(-c4ccccc4)nn3)nc2-c2ccc(Cl)c(Cl)c2)cc1` was 0.38 µM.

For orientation: IC50 means the concentration at which inhibition is half-maximal. Read a high IC50 as lower potency.
